Data set [1] addresses Long-chain fatty acid transport protein 1 (Mus musculus, UniProt Q60714). Nature of the data set: Inhibition of mouse FLAG-tagged FATP1-mediated [1-14C] oleic acid conversion to [1-14C] oleoyl-CoA after 20 mins by scintillation counting analysis. An outline of the steps: (§1)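 Purified FLAG-tagged human or mouse FATP1 run in a cell-free acyl-CoA synthetase assay. Protein incubated with 10 µM [1-14C]oleic acid, 0.5 mM ATP, 0.5 mM CoA, 5 mM MgCl2, 30 mM NaCl, 0.05% Triton X-100 and 2 mM DTT in 100 mM Tris-HCl pH 7.4 for 20 min at 37 °C. Free oleate removed by heptane washes. Aqueous-phase radioactivity counted by scintillation. FLAG-luciferase background subtracted. IC50 is the mean of n ≥ 2.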

The target in data set [2] is Long-chain fatty acid transport protein 1 (Homo sapiens, UniProt Q6PCB7). Briefly: Inhibition of human FLAG-tagged FATP1-mediated [1-14C] oleic acid conversion to [1-14C] oleoyl-CoA after 20 mins by scintillation counting analysis. An outline of the steps: as §1
Data set [3] can be described thus: Metabolic stability in mouse liver microsomes assessed as compound remaining after 0.5 hr. The class given is ADME, Microsome. The conditions noted are these: read-out: Stability. The method, boiled down: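 Test compound incubated 0.5 h with mouse liver microsomes. Result given as percent of parent remaining.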
A general note: Liver microsomes are vesicles of endoplasmic reticulum, rich in cytochrome P450 enzymes.

A short description of data set [4]: 1-Octanol-phosphate buffered saline distribution coefficient, log D of the compound at pH 7.4. The data set is classed as physicochemical. An outline of the steps: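 logD measured by partitioning between 1-octanol and phosphate-buffered saline, pH 7.4.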

The structures appear in SMILES notation. pIC50: −log10 of the molar value.

Chain of Long-chain fatty acid transport protein 1 (Mus musculus, UniProt Q60714) (Q60714 whole entry): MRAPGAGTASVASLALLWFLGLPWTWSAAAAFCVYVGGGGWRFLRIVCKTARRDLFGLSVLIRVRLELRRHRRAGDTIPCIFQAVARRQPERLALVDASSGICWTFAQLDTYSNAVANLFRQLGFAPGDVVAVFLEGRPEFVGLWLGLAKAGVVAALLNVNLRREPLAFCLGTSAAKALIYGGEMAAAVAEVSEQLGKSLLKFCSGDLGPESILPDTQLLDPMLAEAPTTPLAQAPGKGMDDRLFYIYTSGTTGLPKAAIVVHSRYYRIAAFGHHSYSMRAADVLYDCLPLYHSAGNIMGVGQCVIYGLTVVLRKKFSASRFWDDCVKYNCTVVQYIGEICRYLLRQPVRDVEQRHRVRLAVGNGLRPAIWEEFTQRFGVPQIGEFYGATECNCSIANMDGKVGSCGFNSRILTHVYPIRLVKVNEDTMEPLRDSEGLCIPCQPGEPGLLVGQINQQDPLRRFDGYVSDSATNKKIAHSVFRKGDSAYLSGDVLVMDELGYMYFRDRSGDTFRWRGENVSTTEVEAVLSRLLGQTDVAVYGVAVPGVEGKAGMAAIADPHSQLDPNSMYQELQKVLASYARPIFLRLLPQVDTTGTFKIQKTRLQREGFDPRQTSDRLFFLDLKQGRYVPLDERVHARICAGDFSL
Chain of Long-chain fatty acid transport protein 1 (Homo sapiens, UniProt Q6PCB7) (Q6PCB7 whole entry): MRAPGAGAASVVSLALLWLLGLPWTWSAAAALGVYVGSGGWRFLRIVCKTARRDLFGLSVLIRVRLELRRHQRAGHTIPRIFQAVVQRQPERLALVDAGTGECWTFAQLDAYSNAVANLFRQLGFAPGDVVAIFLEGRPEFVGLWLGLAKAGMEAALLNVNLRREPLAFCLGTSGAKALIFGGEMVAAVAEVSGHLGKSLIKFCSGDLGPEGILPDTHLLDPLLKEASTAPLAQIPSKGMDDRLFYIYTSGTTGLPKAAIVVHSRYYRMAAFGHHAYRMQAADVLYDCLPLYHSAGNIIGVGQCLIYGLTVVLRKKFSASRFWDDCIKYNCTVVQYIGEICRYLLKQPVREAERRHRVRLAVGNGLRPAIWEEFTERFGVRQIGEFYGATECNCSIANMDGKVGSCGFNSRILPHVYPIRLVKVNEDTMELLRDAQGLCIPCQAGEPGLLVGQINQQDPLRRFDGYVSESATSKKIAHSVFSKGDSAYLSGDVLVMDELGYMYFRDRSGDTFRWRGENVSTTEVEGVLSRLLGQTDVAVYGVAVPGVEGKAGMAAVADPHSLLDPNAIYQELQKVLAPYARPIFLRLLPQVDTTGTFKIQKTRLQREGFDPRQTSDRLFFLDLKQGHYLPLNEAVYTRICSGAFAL

For orientation: pIC50 means the negative decadic logarithm of the IC50, by convention in mol/L. As for `O=C(CN1CCN(c2ccc(F)cn2)CC1)c1ncc2ccccn12`, the figures for the pIC50 in data set [1] and in data set [2] were below 5.00 and below 6.00, respectively.
As to `O=C(CN1CCN(c2cccc(F)c2)CC1)Nc1nc2c(s1)CCCC2`, the values for the pIC50 in data set [1] and in data set [2] were below 5.00 and below 6.00, respectively.
What is called logD is lipophilicity at a set pH, counting ionised and neutral species. In the case of `O=C(CN1CCN(c2ccc(F)cn2)CC1)c1cnc2ccccn12`, in data set [3], the remaining at 0.5 h came out at 98%. The molecule also gave a logD in data set [4] of 2.5. Besides, the pIC50 is 6.54 in data set [1] and 6.89 in data set [2].
For `O=C(CN1CCN(c2ccc(F)cn2)CC1)Nc1nc2c(o1)CCCC2` the same measures were 63%, 2.7, 5.77 and 7.00.
Molecule `O=C(CN1CCN(c2ccncc2)CC1)Nc1nc2c(s1)CCCC2` registered a logD in data set [4] of 2. Also, the pIC50 was below 5.00 in data set [1] and below 6.00 in data set [2].
For `O=C(CN1CCN(C2CCCCC2)CC1)Nc1nc2c(s1)CCCC2` the same measures were 3, below 5.00 and below 6.00.
`Cc1ccc(N2CCN(CC(=O)Nc3nc4c(s3)CCCC4)CC2)cc1` gave a logD in data set [4] of 4.8. In addition, the pIC50 was below 5.00 in data set [1] and 6.60 in data set [2].
On to `CCN(C(=O)CN1CCN(c2ccc(F)cn2)CC1)c1nc2c(s1)CCCC2`, for which the pIC50 in data set [1] is below 5.00; in data set [2] it was 6.11.
In the case of `O=C(CN1CCN(c2ccc(F)cc2)CC1)Nc1nc2c(s1)CCCC2`, the remaining at 0.5 h in data set [3] came to 42%. The molecule also registered a logD in data set [4] of 4.5. Further, the pIC50 was 5.40 in data set [1] and 7.11 in data set [2].
Consider `O=C(CN1CCN(C(=O)c2ccccc2)CC1)Nc1nc2c(s1)CCCC2`, for which the logD in data set [4] stood at 2.1. For the same molecule, the pIC50 in data set [1] was below 5.00; in data set [2] it was below 6.00.
On to `O=C(CN1CCN(c2cccnc2)CC1)Nc1nc2c(s1)CCCC2`, for which the logD in data set [4] turned out to be 3.3. The negative logarithm of the IC50 (pIC50) in data set [1] is below 5.00; in data set [2], below 6.00.
The like results for `O=C(CN1CCN(c2ccc(F)cc2)CC1)Nc1nccs1` were, in that order, 2.8, below 5.00 and below 6.00.
Take `Cc1nc2n(c1C(=O)CN1CCN(c3ccc(F)cn3)CC1)CCCC2`: the remaining at 0.5 h in data set [3] worked out at 55%. In data set [4], the logD turned out to be 2.5. The negative logarithm of the IC50 (pIC50) in data set [1] is 6.40; in data set [2], 6.72.
Take `O=C(CN1CCN(c2ccc(F)cc2)CC1)Nc1nc2c(s1)CCCCC2`: in data set [4], the logD came to 5. Further, the pIC50 in data set [1] is 5.70; in data set [2] it was 6.92.
For `O=C(CN1CCN(c2ncccn2)CC1)Nc1nc2c(s1)CCCC2` the same measures were 3.7, below 5.00 and below 6.00.
In data set [4], `O=C(CN1CCN(c2ccccc2)CC1)Nc1nc2c(s1)CCCC2` returned a log distribution coefficient (logD) of 4.3. The pIC50 in data set [1] was 5.05; in data set [2], 6.55.
With `O=C(CN1CCN(c2ccc(F)cc2)CC1)Nc1nc2ccccc2s1`, in data set [4], the logD stood at 4.4. Besides, the pIC50 in data set [1] is below 5.00; in data set [2], 6.31.
The like results for `O=C(CN1CCN(c2ccc(F)cc2)CC1)Nc1nc2c(s1)CCC2` were, in that order, 4, below 5.00 and 6.31.
Molecule `Cc1nc2ccccn2c1C(=O)CN1CCN(c2ccccc2)CC1` had a pIC50 in data set [2] of 5.52.
Regarding `O=C(CN1CCN(c2ccc(F)cn2)CC1)c1n[nH]c2ccccc12`, the log distribution coefficient (logD) in data set [4] turned out to be 2.8. Also, the pIC50 in data set [1] was below 5.00; in data set [2], below 6.00.
The like results for `O=C(CN1CCN(c2nccs2)CC1)Nc1nc2c(s1)CCCC2` were, in that order, 3.8, 5.10 and 6.28.
In the case of `O=C(CN1CCN(c2ccc(F)cn2)CC1)c1c[nH]c2ccccc12`, the pIC50 in data set [1] was below 5.00; in data set [2], below 6.00.
Consider `O=C(CN1CCN(c2ccccn2)CC1)Nc1nc2c(s1)CCCC2`, for which the logD in data set [4] stood at 3.9. Moreover, the figures for the pIC50 in data set [1] and in data set [2] were 5.31 and 6.70, respectively.
